Test results from ChEMBL document CHEMBL3992509, “Discovery of a Highly Potent, Selective, and Metabolically Stable Inhibitor of Receptor-Interacting Protein 1 (RIP1) for the Treatment of Systemic Inflammatory Response Syndrome” (J Med Chem, 2017).
The source made the active and inactive calls. The calls are words filed in the database; no cut-off is given here.

What was measured:
[1] = biological target: Receptor-interacting serine/threonine-protein kinase 3 (Homo sapiens) (UniProt Q9Y572); assay: Inhibition of TNFalpha/z-VAD-FMK-induced RIP3 phosphorylation at Ser-227 residue in human HT-29 cells by Western blot method; assay type: cell-based
Receptor-interacting serine/threonine-protein kinase 3 (Homo sapiens), sequence (Q9Y572 whole entry, looked up): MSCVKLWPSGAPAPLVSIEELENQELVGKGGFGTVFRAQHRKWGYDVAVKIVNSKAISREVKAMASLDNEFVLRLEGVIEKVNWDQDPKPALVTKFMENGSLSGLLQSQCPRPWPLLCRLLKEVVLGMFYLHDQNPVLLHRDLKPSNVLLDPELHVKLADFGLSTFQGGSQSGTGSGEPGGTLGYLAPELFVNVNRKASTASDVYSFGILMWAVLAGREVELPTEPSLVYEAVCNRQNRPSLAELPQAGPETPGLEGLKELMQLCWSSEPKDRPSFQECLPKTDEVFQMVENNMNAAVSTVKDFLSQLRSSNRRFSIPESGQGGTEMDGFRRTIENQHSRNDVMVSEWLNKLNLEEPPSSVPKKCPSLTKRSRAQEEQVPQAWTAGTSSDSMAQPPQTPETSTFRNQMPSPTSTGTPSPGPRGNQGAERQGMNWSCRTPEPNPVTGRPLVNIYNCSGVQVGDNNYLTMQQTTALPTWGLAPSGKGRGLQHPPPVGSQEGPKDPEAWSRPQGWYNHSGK

[2] = Apparent permeability from apical to basolateral side in MDCK cells harboring MDR1; assay type: ADME, cell-based, Canis lupus familiaris; details: dog
Method in brief: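 Permeability measured in MDCK-MDR1 cell monolayers in both directions, apical-to-basolateral and basolateral-to-apical; efflux ratio derived from the two Papp values.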

Cytochrome P450 2C9 = Cytochrome P450 2C9 (Homo sapiens, UniProt P11712); assay: Inhibition of CYP2C9 (unknown origin); assay type: ADME
Cytochrome P450 2C9, sequence (P11712 whole entry): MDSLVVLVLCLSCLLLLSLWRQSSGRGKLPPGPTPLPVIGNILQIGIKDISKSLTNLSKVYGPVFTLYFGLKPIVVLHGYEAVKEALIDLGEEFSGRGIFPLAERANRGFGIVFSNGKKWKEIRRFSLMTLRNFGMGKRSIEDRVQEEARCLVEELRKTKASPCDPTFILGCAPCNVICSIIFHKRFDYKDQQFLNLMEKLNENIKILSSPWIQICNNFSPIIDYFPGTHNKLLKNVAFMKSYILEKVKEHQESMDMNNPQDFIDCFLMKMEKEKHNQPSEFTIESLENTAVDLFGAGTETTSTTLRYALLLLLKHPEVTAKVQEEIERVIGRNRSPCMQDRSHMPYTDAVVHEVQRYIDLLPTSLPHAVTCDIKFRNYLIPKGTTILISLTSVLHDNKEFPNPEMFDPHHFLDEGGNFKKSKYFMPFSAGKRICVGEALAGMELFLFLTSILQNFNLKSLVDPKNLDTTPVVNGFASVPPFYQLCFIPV

Mus musculus [3] = assay: Protection against TNFalpha-induced multiorgan damage in C57BL/6J mouse assessed as serum AST level at 0.3 to 3 mg/kg, ip pretreated for 17 mins followed by TNFalpha injection and subsequent compound treatment once in every 12 hrs measured 24 hrs post TNFalpha injection; assay type: functional, organism-based
Method in brief: (§1)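 C57BL/6 mice given 4 μg mTNFα (~0.18 mg/kg) IV. Compound 0.3, 1, 3 mg/kg IP 17 min before and then every 12 h; vehicle controls. Blood taken 12 h and 24 h after TNFα. Assays: IL-6 and IL-1β; serum LDH, CK, AST, creatinine, BUN, amylase.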

[4] = Intrinsic clearance in mouse liver microsomes assessed per mg protein in presence of NADPH by LC-MS/MS analysis; assay type: ADME, microsome; details: read-out: CLH
Mus musculus [5] = assay: (§2) Protection against TNFalpha-induced kidney damage in C57BL/6J mouse at 0.3 to 3 mg/kg, ip pretreated for 17 mins followed by TNFalpha injection and subsequent compound treatment once in every 12 hrs measured 24 hrs post TNFalpha injection by hematoxylin and eosin staining based assay; assay type: functional, organism-based
Method in brief: (§3)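 Mice given mTNFα IV; compound 0.3, 1, 3 mg/kg IP 17 min before and every 12 h. Killed 24 h post-TNFα. Organs fixed 24 h in 10% neutral buffered formalin, paraffin-embedded, 5-μm sections, H&E stained; ×200, at least three mice each.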

[6] = Half life in C57BL/6J mouse at 2 mg/kg, iv by LC-MS/MS analysis; assay type: ADME, organism-based; details: in vivo
Method in brief: (§4)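 C57BL/6 mice (n = 3) dosed IV, IP or PO; blood sampled by eye puncture at various time points; plasma levels by LC-MS/MS; parameters from individual animal data by non-compartmental analysis.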

Mus musculus [7] = assay: Protection against TNFalpha-induced multiorgan damage in C57BL/6J mouse assessed as blood urea nitrogen level at 0.3 to 3 mg/kg, ip pretreated for 17 mins followed by TNFalpha injection and subsequent compound treatment once in every 12 hrs measured 24 hrs post TNFalpha injection; assay type: functional, organism-based; method in brief: as §1
Cytochrome P450 2C19 = Cytochrome P450 2C19 (Homo sapiens, UniProt P33261); assay: Inhibition of CYP2C19 (unknown origin); assay type: ADME
Cytochrome P450 2C19, sequence (P33261 whole entry): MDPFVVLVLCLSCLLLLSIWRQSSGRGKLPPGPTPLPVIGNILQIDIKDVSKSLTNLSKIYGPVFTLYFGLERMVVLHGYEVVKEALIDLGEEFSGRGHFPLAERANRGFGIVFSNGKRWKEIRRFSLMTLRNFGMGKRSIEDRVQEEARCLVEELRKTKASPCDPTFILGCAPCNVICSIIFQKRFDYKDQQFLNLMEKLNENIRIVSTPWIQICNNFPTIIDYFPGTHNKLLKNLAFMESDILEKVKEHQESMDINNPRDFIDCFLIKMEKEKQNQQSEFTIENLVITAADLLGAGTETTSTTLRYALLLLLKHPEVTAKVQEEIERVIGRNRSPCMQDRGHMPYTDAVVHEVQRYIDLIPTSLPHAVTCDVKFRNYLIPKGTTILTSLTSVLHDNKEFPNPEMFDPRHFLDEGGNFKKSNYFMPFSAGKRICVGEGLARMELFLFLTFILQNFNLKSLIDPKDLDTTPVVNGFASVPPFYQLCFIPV

[8] = biological target: Receptor-interacting serine/threonine-protein kinase 3 (Homo sapiens) (UniProt Q9Y572); assay: Inhibition of full length recombinant human N-terminal GST-tagged RIP3 expressed in baculovirus infected sf9 cells at 10 uM using MBP as substrate preincubated for 15 mins followed by MBP/ATP mixture addition measured after 90 mins by ADP-Glo kinase assay
Mus musculus [9] = assay: Protection against TNFalpha-induced multiorgan damage in C57BL/6J mouse assessed as inhibition of TNFalpha-induced increase in IL-1beta level at 0.3 to 3 mg/kg, ip pretreated for 17 mins followed by TNFalpha injection and subsequent compound treatment once in every 12 hrs measured after 12 hrs; assay type: functional, organism-based; method in brief: as §1
[10] = Bioavailability in C57BL/6J mouse at 10 mg/kg, ip by LC-MS/MS analysis; assay type: ADME, organism-based; details: in vivo; method in brief: as §4
Cytochrome P450 2D6 = Cytochrome P450 2D6 (Homo sapiens, UniProt P10635); assay: Inhibition of CYP2D6 (unknown origin); assay type: ADME
Cytochrome P450 2D6, sequence (P10635 whole entry): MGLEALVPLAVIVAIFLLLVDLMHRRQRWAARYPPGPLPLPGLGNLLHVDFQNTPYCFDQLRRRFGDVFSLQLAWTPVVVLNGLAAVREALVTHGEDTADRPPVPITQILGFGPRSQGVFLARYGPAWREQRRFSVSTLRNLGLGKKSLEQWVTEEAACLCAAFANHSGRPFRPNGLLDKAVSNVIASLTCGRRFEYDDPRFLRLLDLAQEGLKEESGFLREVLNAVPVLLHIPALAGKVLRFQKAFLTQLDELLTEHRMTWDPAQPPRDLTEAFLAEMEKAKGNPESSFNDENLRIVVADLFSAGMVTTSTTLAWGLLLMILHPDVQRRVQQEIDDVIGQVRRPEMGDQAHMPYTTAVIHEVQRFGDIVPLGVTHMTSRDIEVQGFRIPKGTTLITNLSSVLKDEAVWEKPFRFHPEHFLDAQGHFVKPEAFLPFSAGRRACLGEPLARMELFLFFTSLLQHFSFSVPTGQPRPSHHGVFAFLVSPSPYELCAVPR

[11] = Intrinsic clearance in human liver microsomes assessed per mg protein in presence of NADPH by LC-MS/MS analysis; assay type: ADME, microsome; details: read-out: CLH
[12] = biological target: Indoleamine 2,3-dioxygenase 1 (Homo sapiens, UniProt P14902); assay: Inhibition of recombinant human IDO expressed in Escherichia coli assessed as reduction in kynurenine production at 200 uM using L-tryptophan as substrate after 3 hrs by methylene blue dye based assay
Indoleamine 2,3-dioxygenase 1, sequence (P14902 whole entry): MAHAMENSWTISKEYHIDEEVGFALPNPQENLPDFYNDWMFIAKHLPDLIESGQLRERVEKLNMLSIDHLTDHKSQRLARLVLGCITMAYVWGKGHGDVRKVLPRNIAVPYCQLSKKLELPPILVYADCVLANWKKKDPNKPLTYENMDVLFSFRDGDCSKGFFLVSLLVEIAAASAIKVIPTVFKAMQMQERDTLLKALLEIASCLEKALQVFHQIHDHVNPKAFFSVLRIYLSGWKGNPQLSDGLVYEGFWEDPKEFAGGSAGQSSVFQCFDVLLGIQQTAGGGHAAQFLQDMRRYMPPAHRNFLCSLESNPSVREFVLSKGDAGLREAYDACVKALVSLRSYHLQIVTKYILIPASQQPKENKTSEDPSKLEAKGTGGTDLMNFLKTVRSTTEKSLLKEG
Method in brief: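 Reaction mix: 50 mM MES pH 6.5, 20 mM ascorbate, 2250 U/mL catalase, 10 μM methylene blue, 200 μM L-Trp, 100 nM recombinant IDO, 200 μM compound or DMSO. Incubated 37 °C for 3 h; kynurenine colour read at 321 nm.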

Mus musculus [13] = assay: as §2, with “thymus” for “kidney”, “mouse assessed as reduction in immune cell infiltration” for “mouse”; assay type: functional, organism-based; method in brief: as §3
[14] = Oral bioavailability in C57BL/6J mouse at 10 mg/kg by LC-MS/MS analysis; assay type: ADME, organism-based; details: in vivo; method in brief: as §4
Mus musculus [15] = assay: Protection against TNFalpha-induced multiorgan damage in C57BL/6J mouse assessed as inhibition of TNFalpha-induced increase in IL-6 level at 0.3 to 3 mg/kg, ip pretreated for 17 mins followed by TNFalpha injection and subsequent compound treatment once in every 12 hrs measured after 12 hrs; assay type: functional, organism-based; method in brief: as §1
[16] = biological target: Voltage-gated inwardly rectifying potassium channel KCNH2 (Homo sapiens, UniProt Q12809); assay: Inhibition of human ERG at 30 uM by manual patch clamp method
Voltage-gated inwardly rectifying potassium channel KCNH2, sequence (Q12809 whole entry): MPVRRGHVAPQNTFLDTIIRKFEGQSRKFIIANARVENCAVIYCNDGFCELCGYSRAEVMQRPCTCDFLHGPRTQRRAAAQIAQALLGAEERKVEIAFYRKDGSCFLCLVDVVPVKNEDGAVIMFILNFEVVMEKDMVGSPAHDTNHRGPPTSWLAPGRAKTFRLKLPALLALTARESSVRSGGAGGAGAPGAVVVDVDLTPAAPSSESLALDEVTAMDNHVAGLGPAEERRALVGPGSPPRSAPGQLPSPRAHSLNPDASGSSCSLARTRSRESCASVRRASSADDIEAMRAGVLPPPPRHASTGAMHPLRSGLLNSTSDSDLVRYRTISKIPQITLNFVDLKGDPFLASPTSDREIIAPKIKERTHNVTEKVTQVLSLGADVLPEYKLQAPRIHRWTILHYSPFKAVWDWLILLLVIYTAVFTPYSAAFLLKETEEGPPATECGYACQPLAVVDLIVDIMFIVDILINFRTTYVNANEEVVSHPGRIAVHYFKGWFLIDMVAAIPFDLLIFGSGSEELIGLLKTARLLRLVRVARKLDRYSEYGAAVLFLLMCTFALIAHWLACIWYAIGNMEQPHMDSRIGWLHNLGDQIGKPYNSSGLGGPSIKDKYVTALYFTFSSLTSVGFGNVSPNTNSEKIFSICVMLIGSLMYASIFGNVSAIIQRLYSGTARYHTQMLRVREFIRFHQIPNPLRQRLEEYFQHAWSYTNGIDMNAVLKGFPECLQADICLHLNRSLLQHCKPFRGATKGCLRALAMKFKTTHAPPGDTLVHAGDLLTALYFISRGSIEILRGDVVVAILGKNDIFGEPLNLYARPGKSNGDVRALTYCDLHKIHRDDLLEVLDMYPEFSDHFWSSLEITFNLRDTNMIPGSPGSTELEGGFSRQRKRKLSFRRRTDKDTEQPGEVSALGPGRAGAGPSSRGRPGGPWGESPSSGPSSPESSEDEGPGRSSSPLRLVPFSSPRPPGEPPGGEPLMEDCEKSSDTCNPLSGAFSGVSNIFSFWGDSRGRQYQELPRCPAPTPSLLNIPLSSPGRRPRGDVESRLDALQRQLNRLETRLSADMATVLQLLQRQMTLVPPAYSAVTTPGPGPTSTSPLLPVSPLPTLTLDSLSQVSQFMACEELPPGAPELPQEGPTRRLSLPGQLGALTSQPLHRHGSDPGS
Method in brief: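 Manual patch clamp on hERG channel, tested up to 30 μM.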

Mus musculus [17] = assay: (§5) Protection against TNFalpha-induced mortality in ip dosed C57BL/6J mouse assessed as increase in survival rate pretreated for 17 mins followed by TNFalpha injection and subsequent compound treatment once in every 12 hrs measured every 30 mins up to 60 hrs post TNFalpha injection during compound dosing; assay type: functional, organism-based
Method in brief: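 C57BL/6 mice, 6-8 weeks, ~20 g, randomized (n = 6~10). Given 5.5 μg mTNFα (~0.25 mg/kg) IV in endotoxin-free PBS, 0.2 mL. Compound IP 17 min before TNFα: either once at 6 mg/kg or […], 1, 3 mg/kg then every 12 h; vehicle controls. Survival checked every 30 min to 60 h.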

[18] = Half life in human liver microsomes in presence of NADPH by LC-MS/MS analysis; assay type: ADME, microsome
Mus musculus [19] = assay: Protection against TNFalpha-induced multiorgan damage in C57BL/6J mouse assessed as serum CK-MB level at 0.3 to 3 mg/kg, ip pretreated for 17 mins followed by TNFalpha injection and subsequent compound treatment once in every 12 hrs measured 24 hrs post TNFalpha injection; assay type: functional, organism-based; method in brief: as §1
Mus musculus [20] = assay: Protection against TNFalpha-induced multiorgan damage in C57BL/6J mouse assessed as serum amylase level at 0.3 to 3 mg/kg, ip pretreated for 17 mins followed by TNFalpha injection and subsequent compound treatment once in every 12 hrs measured 24 hrs post TNFalpha injection; assay type: functional, organism-based; method in brief: as §1
Mus musculus [21] = assay: Protection against TNFalpha-induced multiorgan damage in C57BL/6J mouse assessed as serum LDH level at 0.3 to 3 mg/kg, ip pretreated for 17 mins followed by TNFalpha injection and subsequent compound treatment once in every 12 hrs measured 24 hrs post TNFalpha injection; assay type: functional, organism-based; method in brief: as §1
Mus musculus [22] = assay: as §5, with “in” for “in ip dosed”, “as” for “as increase in”, “rate at 3 mg/kg, ip” for “rate”, “dosing (reference value: 50%)” for “dosing”; assay type: functional
[23] = Half life in mouse liver microsomes in presence of NADPH by LC-MS/MS analysis; assay type: ADME, microsome

CCC(C)(C)C(=O)N(O)Cc1ccccc1
inhibition [1]: Active | Papp A→B [2]: > 30 ×10⁻⁶ cm/s | IC50 (Cytochrome P450 2C9): > 50 µM | Activity (Mus musculus [3]): Active | microsomal CLint [4]: 19.5 µL/min/mg | Activity (Mus musculus [5]): Active | half-life [6]: 3.1 h | Activity (Mus musculus [7]): Active | IC50 (Cytochrome P450 2C19): > 50 µM | inhibition [8]: inactive | inhibition (Mus musculus [9]): Active | bioavailability [10]: 100% | IC50 (Cytochrome P450 2D6): > 50 µM | microsomal CLint [11]: 5.4 µL/min/mg | inhibition (INH) [12]: Not Active | Activity (Mus musculus [13]): Active | bioavailability [14]: 22% | inhibition (Mus musculus [15]): Active | inhibition (INH) [16]: Not Active | Activity (Mus musculus [17]): Dose-dependent effect | half-life [18]: 2.13 h | Activity (Mus musculus [19]): Active | Activity (Mus musculus [20]): Active | Activity (Mus musculus [21]): Active | survival at 3 mg/kg (Mus musculus [22]): 100% | half-life [23]: 0.592 h
